Broadly, the MIC is the least concentration at which growth counts as inhibited. Low readings indicate greater potency, high ones weaker potency.

≈ marks a conversion by molar mass, not a printed value.

We go through eight molecules from ChEMBL document CHEMBL1275252, “First survey of metallo-beta-lactamases in clinical isolates of Pseudomonas aeruginosa in a German university hospital” (2010).

Holding throughout (assay type): functional
Assay [1] relates to Pseudomonas aeruginosa. Nature of the assay: Antimicrobial activity against Pseudomonas aeruginosa isolate PA399 expressing VIM-2 beta-lactamase.
Assay [2] relates to Pseudomonas aeruginosa. Nature of the assay: Antimicrobial activity against Pseudomonas aeruginosa isolate PA462 expressing VIM-2 beta-lactamase.
Assay [3] has as its system Pseudomonas aeruginosa. Nature of the assay: Antimicrobial activity against Pseudomonas aeruginosa isolate PA465 expressing VIM-2 beta-lactamase.
The subject of assay [4] is Pseudomonas aeruginosa. The assay can be described thus: Antimicrobial activity against Pseudomonas aeruginosa isolate PA469 expressing VIM-2 beta-lactamase.
Assay [5] has as its system Pseudomonas aeruginosa. The assay can be described thus: Antimicrobial activity against Pseudomonas aeruginosa isolate PA475 expressing VIM-2 beta-lactamase.
Assay [6] has as its system Pseudomonas aeruginosa. Nature of the assay: Antimicrobial activity against Pseudomonas aeruginosa isolate PA477 expressing VIM-2 beta-lactamase.
For assay [7], the system named is Pseudomonas aeruginosa. Nature of the assay: Antimicrobial activity against Pseudomonas aeruginosa isolate PA481 expressing VIM-2 beta-lactamase.
For assay [8], the system named is Pseudomonas aeruginosa. Nature of the assay: Antimicrobial activity against Pseudomonas aeruginosa isolate PA500 expressing VIM-1 beta-lactamase.
Assay [9] concerns Pseudomonas aeruginosa. Nature of the assay: Antimicrobial activity against Pseudomonas aeruginosa isolate PA510 expressing VIM-2 beta-lactamase.
In assay [10] the test system is Pseudomonas aeruginosa. Nature of the assay: Antimicrobial activity against metallo-beta-lactamase-negative Pseudomonas aeruginosa isolate PA459. Summed up: (§1)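 MBL-negative clinical P. aeruginosa isolates with reduced imipenem susceptibility, collected at the study hospital, some from cystic fibrosis patients. Species identity was confirmed by automated Gram-negative identification card. MIC was read in μg/ml.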

The subject of assay [11] is Pseudomonas aeruginosa. Nature of the assay: Antimicrobial activity against metallo-beta-lactamase-negative Pseudomonas aeruginosa isolate PA460.
The test system of assay [12] is Pseudomonas aeruginosa. The assay can be described thus: Antimicrobial activity against metallo-beta-lactamase-negative Pseudomonas aeruginosa isolate PA479.
In assay [13] the test system is Pseudomonas aeruginosa. Nature of the assay: Antimicrobial activity against metallo-beta-lactamase-negative Pseudomonas aeruginosa isolate PA483.
Assay [14] relates to Pseudomonas aeruginosa. The assay can be described thus: Antimicrobial activity against metallo-beta-lactamase-negative Pseudomonas aeruginosa isolate PA494.
In assay [15] the test system is Pseudomonas aeruginosa. The assay can be described thus: Antimicrobial activity against metallo-beta-lactamase-negative Pseudomonas aeruginosa isolate PA507. The gist of the method:
as §1

The test system of assay [16] is Pseudomonas aeruginosa. The assay can be described thus: Antimicrobial activity against metallo-beta-lactamase-negative Pseudomonas aeruginosa isolate PA509.

Regarding `NCC[C@H](O)C(=O)N[C@@H]1C[C@H](N)[C@@H](O[C@H]2O[C@H](CN)[C@@H](O)[C@H](O)[C@H]2O)[C@H](O)[C@H]1O[C@H]1O[C@H](CO)[C@@H](O)[C@H](N)[C@H]1O` [AMIKACIN], the MIC turned out to be 8 µg/mL (≈ 13.7 µM) in assay [1]; 4 µg/mL (≈ 6.83 µM) in assay [2]; 8 µg/mL (≈ 13.7 µM) in assay [3]; 8 µg/mL (≈ 13.7 µM) in assay [4]; 4 µg/mL (≈ 6.83 µM) in assay [5]; 8 µg/mL (≈ 13.7 µM) in assay [6]. Moreover, the MIC is 8 µg/mL (≈ 13.7 µM) in [7]; not above 2 µg/mL in assay [8]; 4 µg/mL (≈ 6.83 µM) in assay [9]; 2 µg/mL (≈ 3.42 µM) in assay [10]; 4 µg/mL (≈ 6.83 µM) in assay [11]; 8 µg/mL (≈ 13.7 µM) in assay [12]. Moreover, the MIC in assay [13] was 2 µg/mL (≈ 3.42 µM); in assay [14], 8 µg/mL (≈ 13.7 µM); in [15], 16 µg/mL (≈ 27.3 µM); in assay [16] it was 64 µg/mL (≈ 109 µM).

`C[C@H]1[C@H](NC(=O)/C(=N\OC(C)(C)C(=O)O)c2csc(N)n2)C(=O)N1S(=O)(=O)O` [AZTREONAM]: the MIC in assay [1], in assay [2], in [3], in [4], in assay [5] and in assay [6] was 16 µg/mL (≈ 36.7 µM) each time. Further, the MIC is 16 µg/mL (≈ 36.7 µM) in assay [7]; 4 µg/mL (≈ 9.19 µM) in assay [8]; not below 64 µg/mL in assay [9]; 16 µg/mL (≈ 36.7 µM) in [10]; 16 µg/mL (≈ 36.7 µM) in [11]; 32 µg/mL (≈ 73.5 µM) in assay [12]. The MIC in [13] came to 64 µg/mL (≈ 147 µM); in assay [14], 16 µg/mL (≈ 36.7 µM); in assay [15], 16 µg/mL (≈ 36.7 µM); in assay [16], 8 µg/mL (≈ 18.4 µM).

For `CO/N=C(\C(=O)N[C@@H]1C(=O)N2C(C(=O)[O-])=C(C[N+]3(C)CCCC3)CS[C@H]12)c1csc(N)n1` [CEFEPIME], the minimal inhibitory concentration (MIC) in assay [1], in [2], in assay [3], in assay [4], in assay [5] and in assay [6] was not below 64 µg/mL each time. Moreover, the MIC was not below 64 µg/mL in assay [7]; not below 64 µg/mL in [8]; not below 64 µg/mL in assay [9]; 8 µg/mL (≈ 16.6 µM) in [10]; not below 64 µg/mL in [12]; 32 µg/mL (≈ 66.6 µM) in [13]. Besides, the MIC stood at 8 µg/mL (≈ 16.6 µM) in assay [14] and 16 µg/mL (≈ 33.3 µM) in [16].

As to `O=C(O)c1cn(C2CC2)c2cc(N3CCNCC3)c(F)cc2c1=O` [CIPROFLOXACIN], the MIC in [1], in assay [2], in assay [3], in [4], in assay [5] and in assay [6] was not below 4 µg/mL in each case. The MIC in assay [7], in assay [8], in assay [9], in assay [11], in [12] and in assay [14] was not below 4 µg/mL each time. The MIC in assay [16] was not below 4 µg/mL.

With `C[C@@H](O)[C@H]1C(=O)N2C(C(=O)O)=C(S[C@@H]3CN[C@H](C(=O)N(C)C)C3)[C@H](C)[C@H]12` [MEROPENEM], the MIC in [1], in [2], in assay [3], in assay [4], in assay [5] and in [6] was not below 16 µg/mL each time. Further, the minimal inhibitory concentration (MIC) in [7] is not below 16 µg/mL; in assay [8], not below 16 µg/mL; in assay [9], not below 16 µg/mL; in assay [10], 8 µg/mL (≈ 20.9 µM); in [11], 8 µg/mL (≈ 20.9 µM); in [12] it was not below 16 µg/mL. Besides, the MIC was not below 16 µg/mL in [13], 8 µg/mL (≈ 20.9 µM) in [14], 4 µg/mL (≈ 10.4 µM) in assay [15] and not below 16 µg/mL in [16].

`NC[C@H]1O[C@H](O[C@H]2[C@H](O)[C@@H](O[C@H]3O[C@H](CO)[C@@H](O)[C@H](N)[C@H]3O)[C@H](N)C[C@@H]2N)[C@H](N)C[C@@H]1O` [TOBRAMYCIN]: the MIC in assay [1] was not below 16 µg/mL; in [2] it was not below 16 µg/mL; in assay [3], not above 1 µg/mL; in assay [4], not below 16 µg/mL; in assay [5], not below 16 µg/mL; in assay [6] it was not below 16 µg/mL. Besides, the MIC in [7] was not below 16 µg/mL; in assay [8], 8 µg/mL (≈ 17.1 µM); in assay [9], not below 16 µg/mL; in assay [10] it was 1 µg/mL (≈ 2.14 µM); in [11] it was not below 16 µg/mL; in assay [12], not below 16 µg/mL. Also, the MIC in assay [13] is 1 µg/mL (≈ 2.14 µM); in assay [14], 1 µg/mL (≈ 2.14 µM); in assay [15], 1 µg/mL (≈ 2.14 µM); in [16], not below 16 µg/mL.

For the molecule COLISTIN, the MIC was 1 µg/mL in assay [1]; 1 µg/mL in assay [2]; 2 µg/mL in assay [3]; 1 µg/mL in assay [4]; 1 µg/mL in assay [5]; 1 µg/mL in assay [6]. Besides, the MIC in [7], in [8], in [9], in assay [10], in assay [11] and in [12] was 1 µg/mL throughout. Besides, the MIC in assay [13] turned out to be 1 µg/mL; in [14], 1 µg/mL; in assay [15] it was 1 µg/mL; in assay [16], 2 µg/mL.

Regarding GENTAMICIN, the MIC in [1], in [2], in assay [3], in assay [4], in assay [5] and in assay [6] was more than 16 µg/mL in each case. Also, the MIC is more than 16 µg/mL in assay [7]; more than 16 µg/mL in [8]; more than 16 µg/mL in assay [9]; 1 µg/mL in [10]; more than 16 µg/mL in assay [11]; more than 16 µg/mL in [12]. Further, the MIC in assay [13] is 1 µg/mL; in assay [14], 8 µg/mL; in [15] it was more than 16 µg/mL; in [16] it was more than 16 µg/mL.
